Consider five molecules from ChEMBL document CHEMBL1121890, “Synthesis and antimetastatic properties of steroeoisomeric trycylic bis(dioxopiperazine) analogues in a B16 melanoma model” (1981).

Holding throughout (format): functional, Mus musculus
Assay [1] has as its system B16-F10. Briefly: Effect of 100 uM on B16-F10 melanoma cells (experiment 2). The essentials:
(§1)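 B16-F10 cells, cultured in vitro for no more than 10 passages, were exposed for 24 h to drug made up as a 1000 μM Me₂SO stock and diluted in medium. Controls were Me₂SO or saline. Cells were scraped, washed and set at 5 × 10⁵/mL in Hanks BSS, and 0.2 mL was given iv by tail vein to male C57Bl/6J mice aged 6–8 weeks. Black lung nodules were counted at 14 days, mean ± SD, ANOVA/Newman–Keuls.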

The test system of assay [2] is B16-F10. In words: Effect of 2 uM on B16-F10 melanoma cells (experiment 2). The essentials: as §1
The test system of assay [3] is B16-F10. In words: Effect of 20 uM on B16-F10 melanoma cells (experiment 2). The method, boiled down: as §1
Assay [4] has as its system B16-F10. In words: Effect of 20 uM on B16-F10 melanoma cells (experiment 1). The method, boiled down:
as §1

Assay [5] relates to B16-F10. Briefly: Effect of 2 uM on B16-F10 melanoma cells (experiment 1). The essentials:
as §1

Assay [6] relates to B16-F10. Briefly: Effect of 100 uM on B16-F10 melanoma cells (experiment 1). The method, boiled down: as §1

Where “and” joins values, the source holds several entries; their conditions need not be identical. Identical values can stand only once.

As for `O=C1CN2CCN3CC(=O)NC(=O)[C@H]3C2C(=O)N1` (some centres not stated), the “Mean no. of lung colonies” value in assay [1] is reported as 118.9; in assay [2], 52.1; in assay [3], 96.1.

For the molecule `O=C1CN2CCN3CC(=O)NC(=O)[C@@H]3C2C(=O)N1` (some centres not stated), the “Mean no. of lung colonies” value in assay [4] was 23.3; in assay [5] it was 29.1; in assay [2], 39.1; in assay [3], 50.1 and 50.2; in assay [6], 65.7.

As to `CCOC(=O)CN1CCN(CC(=O)OCC)[C@H]2C(=O)NC(=O)[C@H]21`, the “Mean no. of lung colonies” value in assay [4] is given as 160.7; in assay [5] it was 159.7; in assay [6], 142.5.

Turning to `CCOC(=O)COC(=O)[C@H]1[C@@H](C(N)=O)N(CC(=O)OCC)CCN1CC(=O)OCC`, the “Mean no. of lung colonies” value in assay [4] is reported as 43.4; in assay [5] it was 33.2; in assay [6], 37.1.

As for `COC(=O)CN1CCN2CC(=O)NC(=O)[C@@H]2[C@@H]1C(N)=O`, the “Mean no. of lung colonies” value in assay [1] stood at 56.7; in assay [2], 86.2; in assay [3] it was 101.3.
